Experiments:
Format in all cases: functional
[1] = tested on: Mus musculus; assay: Trypanocidal Activity at I.C.E. value >0.15 when administered subcutaneously.
How it was run: (§1)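 Mice, in groups of five per dose, were given a standard inoculum of blood-stage T. rhodesiense that is lethal to all untreated controls, then dosed subcutaneously. Usually 11 dose levels were used (2^n × 0.42 mg/kg).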

[2] = tested on: Mus musculus; assay: Trypanocidal Activity at I.C.E. value 0.24 when administered subcutaneously.
How it was run: (§2)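 Blood-stage T. rhodesiense infection came from a standard inoculum lethal to all untreated mice. Drug was given by subcutaneous injection to groups of five mice. Survival beyond 30 days counted as cure. […] Sub-curative doses scored 0, and data were normalized at each dose.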

[3] = tested on: Mus musculus; assay: Trypanocidal Activity at I.C.E. value 0.06 when administered perorally.
[4] = tested on: Mus musculus; assay: Trypanocidal Activity at I.C.E. value 0.20 when administered subcutaneously.
[5] = tested on: Mus musculus; assay: Trypanocidal Activity at I.C.E. value 0.49 when administered perorally.
[6] = tested on: Mus musculus; assay: Trypanocidal Activity at I.C.E. value 0.46 when administered subcutaneously.; how it was run: as §2
[7] = tested on: Mus musculus; assay: Trypanocidal Activity at I.C.E. value 0.55 when administered subcutaneously.; how it was run: as §1
[8] = tested on: Trypanosoma brucei rhodesiense; assay: In Vitro measurement of inhibition of thymidine uptake in cell culture of Trypanosoma rhodesiense; conditions: read-out: ID50 (the source's name)
How it was run: (§3)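 Parasites harvested from infected rats and incubated 3 h across a drug concentration series, usually 0.1–100 µg/mL. Incorporation of radiolabeled thymidine measured. ID50 is the concentration (µg/mL) producing 50% inhibition.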

[9] = tested on: Trypanosoma brucei rhodesiense; assay: In Vitro measurement of inhibition of leucine uptake in cell culture of Trypanosoma rhodesiense; conditions: read-out: ID50 (the source's name)
How it was run: (§4)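 Trypanosomes harvested from infected rats, cultured 3 h with several concentrations of drug, usually 0.1–100 µg/mL. Radiolabeled L-leucine uptake measured. ID50 is the concentration in µg/mL giving 50% inhibition of incorporation.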

[10] = tested on: Trypanosoma brucei rhodesiense; assay: In Vitro measurement of inhibition of thymidine uptake in cell culture of Trypanosoma rhodesiense.; conditions: read-out: ID50 (the source's name); how it was run: as §3
[11] = tested on: Mus musculus; assay: Trypanocidal Activity at I.C.E. value 0.41 when administered subcutaneously.; how it was run: as §2
[12] = tested on: Trypanosoma brucei rhodesiense; assay: In Vitro measurement of inhibition of Leucine uptake in cell culture of Trypanosoma rhodesiense.; conditions: read-out: ID50 (the source's name); how it was run: as §4
[13] = tested on: Mus musculus; assay: Trypanocidal Activity at I.C.E. value 0.22 when administered subcutaneously.
[14] = tested on: Mus musculus; assay: Trypanocidal Activity at I.C.E. value 0.84 when administered subcutaneously.; how it was run: as §1
[15] = tested on: Mus musculus; assay: Trypanocidal Activity at I.C.E. value 0.40 when administered perorally.
[16] = tested on: Mus musculus; assay: Trypanocidal Activity at I.C.E. value 0.74 when administered subcutaneously.; how it was run: as §1
[17] = tested on: Mus musculus; assay: Trypanocidal Activity at I.C.E. value 0.50 when administered subcutaneously.; how it was run: as §2
[18] = tested on: Mus musculus; assay: Trypanocidal Activity at I.C.E. value 0.12 when administered perorally.
[19] = tested on: Mus musculus; assay: Trypanocidal Activity at I.C.E. value 0.21 when administered subcutaneously.
[20] = tested on: Mus musculus; assay: Trypanocidal Activity at I.C.E. value 0.60 when administered subcutaneously.; how it was run: as §1
[21] = tested on: Mus musculus; assay: Trypanocidal Activity at I.C.E. value 0.83 when administered subcutaneously.; how it was run: as §1
[22] = tested on: Mus musculus; assay: Trypanocidal Activity at I.C.E. value 0.28 when administered perorally.
[23] = tested on: Mus musculus; assay: Trypanocidal Activity at I.C.E. value 0.61 when administered perorally.
[24] = tested on: Mus musculus; assay: Trypanocidal Activity at I.C.E. value 0.20 when administered perorally.
[25] = tested on: Mus musculus; assay: Trypanocidal Activity at I.C.E. value 0.30 when administered subcutaneously.; how it was run: as §2
[26] = tested on: Mus musculus; assay: Trypanocidal Activity at I.C.E. value 0.15 when administered perorally.
[27] = tested on: Mus musculus; assay: Trypanocidal Activity at I.C.E. value 0.56 when administered perorally.
[28] = tested on: Mus musculus; assay: Trypanocidal Activity at I.C.E. value 0.57 when administered subcutaneously.; how it was run: as §1
[29] = tested on: Mus musculus; assay: Trypanocidal Activity at I.C.E. value 0.76 when administered subcutaneously.; how it was run: as §1

Question: `C[n+]1c(-c2ccc(/C=N/NC(=N)N[N+](=O)[O-])cc2)cn2ccccc21.[Br-]` was tested. Which CD50 [1] did it give?
Answer: <26 mg/kg

Question: What does the source list for `Cc1ccc(S(=O)(=O)O)cc1.Cc1ccc(S(=O)(=O)[O-])cc1.Cc1ccc2n(c1)cc(-c1ccc(/C=C/C=N/NC(=N)N)cc1)[n+]2C`?
Answer: CD50 [2]: 106 mg/kg; CD50 [3]: 424 mg/kg

Question: With `C=CC[n+]1c(-c2ccc(NC(C)=O)cc2)cn2ccccc21.[Br-]` as the compound, how does the CD50 [4] read?
Answer: 26 mg/kg

Question: Which CD50 [5] does the source give for `Br.Cc1ccc2n(c1)cc(COc1ccc(/C=N/NC(=N)N3CCCC3)cc1)[n+]2C.[Br-]` here?
Answer: 13 mg/kg

Question: What about the CD50 [6] of the same compound?
Answer: 0.8 mg/kg

Question: How did the CD50 [7] turn out when `Br.CSC(=N)N/N=C/c1ccc(-c2cn3ccccc3[n+]2C)cc1.[Br-]` was run?
Answer: 6.6 mg/kg

Question: What about the IC50 [8] of the same compound?
Answer: 3.8 µg/mL

Question: What about the IC50 [9] of the same compound?
Answer: 5.8 µg/mL

Question: With `Br.CNC(=N)N/N=C/c1ccc(-c2cn3ccccc3[n+]2C)cc1.[Br-]` as the compound, how does the IC50 [10] read?
Answer: 0.5 µg/mL

Question: What about the CD50 [11] of the same compound?
Answer: 0.8 mg/kg

Question: What about the IC50 [12] of the same compound?
Answer: 0.7 µg/mL

Question: Which results are given for `Br.C[n+]1c(-c2ccc(/C=N/NC(=N)NN3CCOCC3)cc2)cn2ccccc21.[Br-]`?
Answer: IC50 [8]: 6.7 µg/mL; IC50 [9]: 9.7 µg/mL; CD50 [13]: 0.8 mg/kg

Question: For `Br.CCCCSc1ccc2n(c1)cc(-c1ccc(/C=N/NC(=N)NO)cc1)[n+]2C.[Br-]`, which CD50 [14] is on record?
Answer: 0.8 mg/kg

Question: And the CD50 [15]?
Answer: 26 mg/kg

Question: Which CD50 [16] does the source give for `Br.Cc1cccc2n1cc(COc1ccc(/C=N/NC(=N)NO)cc1)[n+]2C.[Br-]` here?
Answer: 0.8 mg/kg

Question: What about the CD50 [5] of the same compound?
Answer: 13 mg/kg

Question: How did the CD50 [17] turn out when `C[n+]1c(-c2ccc(/C=N/Nc3nc[nH]n3)cc2)cn2ccsc21.[Br-]` was run?
Answer: 13 mg/kg

Question: Which CD50 [7] does the source give for `Cc1ccc(S(=O)(=O)O)cc1.Cc1ccc(S(=O)(=O)[O-])cc1.Cc1ccn2cc(-c3ccc(/C=N/NC(=N)N)cc3)[n+](C)c2c1` here?
Answer: 1.6 mg/kg

Question: What about the IC50 [10] of the same compound?
Answer: 1 µg/mL

Question: `Br.C[n+]1ccc(COc2ccc(/C=N/NC3=NCCN3)cc2)cc1.[Br-]` was tested. Which CD50 [18] did it give?
Answer: 424 mg/kg

Question: And the CD50 [19]?
Answer: 13 mg/kg

Question: For `Br.CCNC(=N)N/N=C/c1ccc(OCc2n(C)c3ccccc3[n+]2C)cc1.[Br-]`, which CD50 [20] is on record?
Answer: 1.6 mg/kg

Question: Which results are given for `CCCCSc1ccc2n(c1)cc(-c1ccc(/C=N/NC(=N)N)cc1)[n+]2C.Cc1ccc(S(=O)(=O)O)cc1.Cc1ccc(S(=O)(=O)[O-])cc1`?
Answer: CD50 [21]: 0.4 mg/kg; CD50 [22]: 106 mg/kg

Question: Which results are given for `Br.C[n+]1c(COc2ccc(/C=N/NC3=NCCN3)cc2)cn2ccccc21.[Br-]`?
Answer: CD50 [20]: 0.8 mg/kg; CD50 [23]: 6.6 mg/kg

Question: For `Br.Cc1ccc2n(c1)cc(/C=C/c1ccc(/C=N/NC3=NCCCN3)cc1)[n+]2C.[Br-]`, which CD50 [11] is on record?
Answer: 1.6 mg/kg

Question: How did the CD50 [14] turn out when `Br.Cc1cccc2n1cc(/C=C/c1ccc(/C=N/NC3=NCCCN3)cc1)[n+]2C.[Br-]` was run?
Answer: 0.4 mg/kg

Question: `C[n+]1c(-c2ccc(/C=N/NC(=N)N3CCSC3)cc2)cn2ccccc21.Cc1ccc(S(=O)(=O)O)cc1.Cc1ccc(S(=O)(=O)[O-])cc1` was tested. Which CD50 [24] did it give?
Answer: 212 mg/kg

Question: What about the CD50 [25] of the same compound?
Answer: 13 mg/kg

Question: What does the source list for `Br.CC/N=C(\NCC)N/N=C/c1ccc(C[n+]2cn(C)c3ccccc32)cc1.[Br-]`?
Answer: CD50 [25]: 13 mg/kg; CD50 [26]: 424 mg/kg

Question: Which IC50 [10] does the source give for `Br.C[n+]1c(-c2ccc(/C=N/NC3=NCCN3)cc2)cn2ccccc21.[Br-]` here?
Answer: 0.8 µg/mL

Question: And the CD50 [27]?
Answer: 13 mg/kg

Question: And the CD50 [28]?
Answer: 0.8 mg/kg

Question: And the IC50 [12]?
Answer: 0.9 µg/mL

Question: With `C[n+]1c(/C=C/c2ccc(/C=N/NC(=N)N3CCCC3)cc2)cn2ccccc21.Cc1ccc(S(=O)(=O)O)cc1.Cc1ccc(S(=O)(=O)[O-])cc1` as the compound, how does the CD50 [16] read?
Answer: 0.8 mg/kg

Question: For `Br.Cc1ccc2n(c1)cc(-c1ccc(/C=N/NC3=NCCCN3)cc1)[n+]2C.[Br-]`, which CD50 [29] is on record?
Answer: 0.2 mg/kg

— ChEMBL document CHEMBL1124947, “Cationic antiprotozoal drugs. Trypanocidal activity of 2-(4'-formylphenyl)imidazo[1,2-a]pyridinium guanylhydrazones and related derivatives of quaternary heteroaromatic compounds” (J Med Chem, 1990)
